“Also recorded” adds a separate entry of the source.
Tests used:
Format in all cases: in vivo, human
[1] = tested on: non-GCB DLBCL; test: Best response by cell of origin; details: non-GCB-derived disease, 20 patients (MR + MRV)
[2] = Alisertib plasma PK in patients; details: for AUC / Cmax / Tmax: human, plasma, oral; for AUC: Geometric mean AUCτ (CV); for Cmax: Geometric mean Cmax (CV)
Summary of the method: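 Patients with relapsed/refractory aggressive B-cell NHL took oral test compound twice daily on days 1–7 of 21-day cycles, at 30 to 50 mg b.i.d. Cohorts received it with rituximab 375 mg/m2 i.v. on day 1, with or without vincristine 1.4 mg/m2 (max 2 mg) i.v. on days 1 and 8. Blood was drawn at prespecified times after the morning dose on cycle 1 days 1 and 7. Cmax, tmax and AUCτ were derived by noncompartmental analysis.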

[3] = tested on: GCB DLBCL; test: Best response by cell of origin; details: MR + MRV; P = 0.058 vs non-GCB, two-sided Fisher exact test
[4] = tested on: relapsed/refractory aggressive B-cell lymphoma; test: Antitumor activity, investigator-assessed response
[5] = Vincristine plasma PK in presence; details: for AUC / AUC(0-inf) / clearance / Cmax / half-life: human, plasma, intravenous; for AUC: Geometric mean AUCτ (CV); for AUC(0-inf): Geometric mean AUC∞ (CV); for clearance: Geometric mean CL (CV); for Cmax: Geometric mean Cmax (CV); for half-life: Mean t1/2z (st. dev)
[6] = 30 mg, MRV, alisertib 30 mg b.i.d., C1D1, n=4
[7] = 30 mg, MRV, alisertib 30 mg b.i.d., C1D7, n=4
[8] = 40 mg, MRV, alisertib 40 mg b.i.d., C1D7, n=20
[9] = 50 mg, MR, alisertib 50 mg b.i.d., C1D7, n=12
[10] = 50 mg, MRV, alisertib 50 mg b.i.d., C1D1, n=3
[11] = 50 mg, MRV, alisertib 50 mg b.i.d., C1D7, n=2
[12] = 30 mg, alisertib 30 mg b.i.d. cohort, C1D1 (alisertib present), n=4
[13] = 30 mg, alisertib 30 mg b.i.d. cohort, C2D1 (alisertib absent), n=3
[14] = 30 mg, alisertib 30 mg b.i.d. cohort, C2D1 (alisertib absent), n=4
[15] = 40 mg, alisertib 40 mg b.i.d. cohort, C2D1 (alisertib absent), n=17
[16] = 40 mg, alisertib 40 mg b.i.d. cohort, C1D1 (alisertib present), n=22
[17] = 40 mg, alisertib 40 mg b.i.d. cohort, C2D1 (alisertib absent), n=16
[18] = 40 mg, alisertib 40 mg b.i.d. cohort, C1D1 (alisertib present), n=25
[19] = 50 mg, alisertib 50 mg b.i.d. cohort, C1D1 (alisertib present), n=3
[20] = 50 mg, alisertib 50 mg b.i.d. cohort, C2D1 (alisertib absent), n=2

SMILES: COc1cc(Nc2ncc3c(n2)-c2ccc(Cl)cc2C(c2c(F)cccc2OC)=NC3)ccc1C(=O)O [alisertib]
- PR as best response ([1]; 3 patients): 15%
- CR as best response ([1]; 6 patients): 30%
- AUC [2, 6]: 5.22 µM·h
- AUC [2, 7]: 11.8 µM·h
- Cmax [2, 6]: 841 nM
- Cmax [2, 7]: 1660 nM
- Tmax ([2]; 30 mg, Median Tmax (range), MRV, alisertib 30 mg b.i.d., C1D1, n=4): 3.5 h
- Tmax ([2]; 30 mg, Median Tmax (range), MRV, alisertib 30 mg b.i.d., C1D7, n=4): 3.1 h
- AUC ([2]; 40 mg, MRV, alisertib 40 mg b.i.d., C1D1, n=22): 7.44 µM·h
- AUC [2, 8]: 14.9 µM·h
- Cmax ([2]; 40 mg, MRV, alisertib 40 mg b.i.d., C1D1, n=25): 1090 nM
- Cmax [2, 8]: 1950 nM
- Tmax ([2]; 40 mg, Median Tmax (range), MRV, alisertib 40 mg b.i.d., C1D1, n=25): 3 h
- Tmax ([2]; 40 mg, Median Tmax (range), MRV, alisertib 40 mg b.i.d., C1D7, n=20): 3.1 h
- AUC ([2]; 50 mg, MR, alisertib 50 mg b.i.d., C1D1, n=12): 8.61 µM·h
- AUC [2, 9]: 18.7 µM·h
- AUC [2, 10]: 11.2 µM·h
- AUC [2, 11]: 31.8 µM·h
- Cmax ([2]; 50 mg, MR, alisertib 50 mg b.i.d., C1D1, n=13): 1400 nM
- Cmax [2, 9]: 2590 nM
- Cmax [2, 10]: 1670 nM
- Cmax [2, 11]: 3500 nM
- Tmax ([2]; 50 mg, Median Tmax (range), MR, alisertib 50 mg b.i.d., C1D1, n=13): 3 h
- Tmax ([2]; 50 mg, Median Tmax (range), MR, alisertib 50 mg b.i.d., C1D7, n=12): 2 h
- Tmax ([2]; 50 mg, Median Tmax (range), MRV, alisertib 50 mg b.i.d., C1D1, n=3): 6.1 h
- Tmax ([2]; 50 mg, Median Tmax (range), MRV, alisertib 50 mg b.i.d., C1D7, n=2): 2.5 h
- Tmax ([2]; tmax after dose, with both MR and MRV): ~3 h
- Increase of alisertib exposures with dose ([2]; over the range of 30 to 50 mg b.i.d.): approximately dose-proportional
- Objective response in GCB-derived disease [3]: None of the 7 response-evaluable patients; also recorded: no patients with GCB-derived disease (9/29) achieved an objective response
- ORR (CR + PR) ([4]; 37 response-evaluable patients (MR + MRV), n = 14): 38%
- CR ([4]; Total MR + MRV, N=37): 7 (19) n (%)
- ORR (CR + PR) ([4]; Total MR + MRV, N=37): 14 (38) n (%)
- PD ([4]; Total MR + MRV, N=37): 11 (30) n (%)
- PR ([4]; Total MR + MRV, N=37): 7 (19) n (%)
- Complete responses (CR) ([4]; all patients (MR + MRV)): Seven
- Median PFS ([4]; all patients (MR + MRV)): 5.1 months
- Partial responses (PRs) ([4]; all patients (MR + MRV)): 7 patients
- Median DOR ([4]; patients with a best response of CR, range 9.0–35.7): 14.3 months
- Median PFS ([4]; patients with a best response of CR, range 10.1–36.9): 16.4 months
- Median DOR ([4]; responding patients (MR + MRV)): 10.2 months
- Patients achieving first response by the end of cycle 2 ([4]; responding patients (MR + MRV)): 57%

SMILES: CC[C@]1(O)C[C@H]2CN(CCc3c([nH]c4ccccc34)[C@@](C(=O)OC)(c3cc4c(cc3OC)N(C=O)[C@H]3[C@@](O)(C(=O)OC)[C@H](OC(C)=O)[C@]5(CC)C=CCN6CC[C@]43[C@@H]65)C2)C1 [vincristine]
- Geometric mean ratio of vincristine AUC∞, presence vs absence of alisertib ([5]; MRV RP2D (alisertib 40 mg b.i.d.), 90% CI 82–115, n = 22): 97%
- AUC [5, 12]: 69.2 ng·h/mL
- AUC ([5]; 30 mg, alisertib 30 mg b.i.d. cohort, C2D1 (alisertib absent), n=2): 60.8 ng·h/mL
- AUC(0-inf) [5, 12]: 77 ng·h/mL
- AUC(0-inf) [5, 13]: 69 ng·h/mL
- clearance [5, 12]: 432 mL/min
- clearance [5, 14]: 483 mL/min
- Cmax [5, 14]: 98.2 ng/mL
- half-life [5, 12]: 20.2 h
- half-life [5, 13]: 19.9 h
- AUC ([5]; 40 mg, alisertib 40 mg b.i.d. cohort, C1D1 (alisertib present), n=24): 60.1 ng·h/mL
- AUC [5, 15]: 67.8 ng·h/mL
- AUC(0-inf) [5, 16]: 78 ng·h/mL
- AUC(0-inf) [5, 17]: 77 ng·h/mL
- clearance [5, 18]: 427 mL/min
- clearance [5, 15]: 432 mL/min
- Cmax [5, 18]: 82.9 ng/mL
- Cmax [5, 15]: 87.3 ng/mL
- half-life [5, 16]: 20 h
- half-life [5, 17]: 20.2 h
- AUC [5, 19]: 98 ng·h/mL
- AUC [5, 20]: 68.4 ng·h/mL
- AUC(0-inf) [5, 19]: 111 ng·h/mL
- clearance [5, 19]: 300 mL/min
- Cmax [5, 19]: 149 ng/mL
- Cmax [5, 20]: 120 ng/mL
- half-life [5, 19]: 25.6 h
- Cmax ([5]; vincristine 1.4 mg/m^2 + rituximab, alisertib 30 mg b.i.d. cohort, C1D1 (alisertib present), n=4): 120 ng/mL
